Experimental data: ChEMBL document CHEMBL3351371, “Design and synthesis of phenolic hydrazide hydrazones as potent poly(ADP-ribose) glycohydrolase (PARG) inhibitors” (Bioorg Med Chem Lett, 2014)
pIC50: −log10 of the molar value.

Biological target: Poly(ADP-ribose) glycohydrolase (Rattus norvegicus, UniProt Q9QYM2)
Test: Inhibition of rat testis GST-tagged PARG catalytic activity after 30 mins using [32P]poly(ADP-ribose) by radioassay
Method in brief: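 Recombinant rat PARG (from testis cDNA) expressed in E. coli as GST fusion (GST-RPG, 136 kDa), 15 ng per reaction. Compound in DMSO added to 4 μM [32P]poly(ADP-ribose) in 20 mM potassium phosphate pH 7.5, 50 mM KCl, 10 mM 2-mercaptoethanol; 37 °C, 30 min; stopped with 1% SDS (final). PEI-cellulose TLC (0.1 M LiCl/3 M AcOH/3 M urea), imaging-plate radioactivity; activity from fraction of degradation products.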

Chain of Poly(ADP-ribose) glycohydrolase (Q9QYM2 whole entry): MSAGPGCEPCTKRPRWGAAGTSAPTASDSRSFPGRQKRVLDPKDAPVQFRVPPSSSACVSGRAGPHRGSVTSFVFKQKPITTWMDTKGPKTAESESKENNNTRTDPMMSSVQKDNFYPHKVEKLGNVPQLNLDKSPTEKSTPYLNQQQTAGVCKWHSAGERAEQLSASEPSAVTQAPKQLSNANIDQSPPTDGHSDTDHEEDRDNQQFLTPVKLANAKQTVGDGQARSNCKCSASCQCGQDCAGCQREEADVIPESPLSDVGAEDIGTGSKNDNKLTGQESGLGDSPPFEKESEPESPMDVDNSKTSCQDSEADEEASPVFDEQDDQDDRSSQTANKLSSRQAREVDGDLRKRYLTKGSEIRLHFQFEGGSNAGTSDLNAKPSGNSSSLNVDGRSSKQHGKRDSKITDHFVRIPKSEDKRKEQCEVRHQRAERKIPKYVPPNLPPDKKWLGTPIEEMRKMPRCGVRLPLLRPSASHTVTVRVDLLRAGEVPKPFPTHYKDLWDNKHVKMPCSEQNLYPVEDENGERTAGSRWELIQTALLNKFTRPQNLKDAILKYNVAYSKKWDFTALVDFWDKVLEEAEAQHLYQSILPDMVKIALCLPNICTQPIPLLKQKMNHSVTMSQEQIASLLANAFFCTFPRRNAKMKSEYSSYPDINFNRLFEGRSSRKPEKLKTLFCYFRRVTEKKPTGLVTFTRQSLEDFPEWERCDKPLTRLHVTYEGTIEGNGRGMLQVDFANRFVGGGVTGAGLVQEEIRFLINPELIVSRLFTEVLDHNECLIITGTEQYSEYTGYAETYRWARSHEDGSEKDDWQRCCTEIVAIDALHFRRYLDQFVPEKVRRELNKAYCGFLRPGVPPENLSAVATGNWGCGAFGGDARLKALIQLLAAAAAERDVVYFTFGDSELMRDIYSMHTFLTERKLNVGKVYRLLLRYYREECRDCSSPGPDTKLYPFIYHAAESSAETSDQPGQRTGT

| pIC50 | Structure (SMILES) |
| --- | --- |
| < 4.12 | O=C(N/N=C/c1cccc(O)c1O)c1ccc(C(=O)N/N=C/c2cccc(O)c2O)cc1 |
| 6.00 | O=C(N/N=C/c1ccc(O)c(O)c1O)c1ccc(C(=O)N/N=C/c2ccc(O)c(O)c2O)cc1 |
| 4.83 | O=C(N/N=C/c1cccc(O)c1O)c1cccc(C(=O)N/N=C/c2cccc(O)c2O)c1 |
| 4.40 | O=C(N/N=C/c1ccc(O)cc1O)c1cccc(C(=O)N/N=C/c2ccc(O)cc2O)c1 |
| 5.51 | O=C(N/N=C/c1ccc(O)c(O)c1O)c1cccc(C(=O)N/N=C/c2ccc(O)c(O)c2O)c1 |
| 5.51 | O=C(N/N=C/c1ccc(O)c(O)c1O)C(=O)N/N=C/c1ccc(O)c(O)c1O |
| 5.80 | O=C(CC(=O)N/N=C/c1ccc(O)c(O)c1O)N/N=C/c1ccc(O)c(O)c1O |

The next lines start with the molecule.

| Structure (SMILES) | pIC50 |
| --- | --- |
| O=C(CCCC(=O)N/N=C/c1ccc(O)c(O)c1O)N/N=C/c1ccc(O)c(O)c1O | 4.86 |
| O=C(N/N=C/c1ccc(O)cc1O)c1ccc(C(=O)N/N=C/c2ccc(O)cc2O)cc1 | < 4.12 |
| O=C(N/N=C/c1ccc(O)c(O)c1)c1ccc(C(=O)N/N=C/c2ccc(O)c(O)c2)cc1 | < 4.12 |
| O=C(N/N=C/c1cc(O)c(O)c(O)c1)c1ccc(C(=O)N/N=C/c2cc(O)c(O)c(O)c2)cc1 | 5.68 |
| O=C(N/N=C/c1c(O)cc(O)cc1O)c1ccc(C(=O)N/N=C/c2c(O)cc(O)cc2O)cc1 | 5.00 |
| O=C(N/N=C/c1ccc(O)c(O)c1)c1cccc(C(=O)N/N=C/c2ccc(O)c(O)c2)c1 | 4.72 |
| O=C(N/N=C/c1cc(O)c(O)c(O)c1)c1cccc(C(=O)N/N=C/c2cc(O)c(O)c(O)c2)c1 | 5.49 |
| O=C(N/N=C/c1c(O)cc(O)cc1O)c1cccc(C(=O)N/N=C/c2c(O)cc(O)cc2O)c1 | 4.73 |
| O=C(N/N=C/c1cc(O)c(O)c(O)c1)C(=O)N/N=C/c1cc(O)c(O)c(O)c1 | 5.55 |
| O=C(CC(=O)N/N=C/c1cc(O)c(O)c(O)c1)N/N=C/c1cc(O)c(O)c(O)c1 | 4.81 |
| O=C(CCC(=O)N/N=C/c1ccc(O)c(O)c1O)N/N=C/c1ccc(O)c(O)c1O | 5.01 |
| O=C(CCC(=O)N/N=C/c1cc(O)c(O)c(O)c1)N/N=C/c1cc(O)c(O)c(O)c1 | 5.09 |
| O=C(CCCC(=O)N/N=C/c1cc(O)c(O)c(O)c1)N/N=C/c1cc(O)c(O)c(O)c1 | 4.56 |
| O=C(O[C@H]1[C@H](O)[C@@H](CO)OC(O)[C@@H]1O)c1cc(O)c(O)c(O)c1 (stereo partly drawn) | 6.02 |
| O=C(O)CCN1C(=O)/C(=C2\C(=O)c3cc(Br)ccc3N2Cc2c(Cl)cccc2Cl)SC1=S | 5.54 |
| Nc1ncnc2c1ncn2[C@@H]1O[C@H](CO[P@](=O)(O)O[P@@](=O)(O)OC[C@H]2NC[C@H](O)[C@@H]2O)[C@@H](O)[C@H]1O [ADENOSINE DIPHOSPHATE (HYDROXYMETHYL)PYRROLIDINEDIOL] | 7.00 |
